Data set [1] is described as follows: Plasma half-life from mouse blood samples. It is filed as in vivo. The note with it: intraperitoneal.
In data set [2] the test system is skin lesions (basal cell carcinomas) of Krt6a-cre: Ptch1^neo/neo mice. Nature of the data set: Topical treatment of basal cell carcinomas, tumor area by HE/ImageJ. It is filed as in vivo, mouse.
The subject of data set [3] is Hh target genes in skin of Krt6a-cre: Ptch1^neo/neo mice. Nature of the data set: Hh target gene expression in treated skin. It is filed as in vivo, mouse. The note with it: Figure 5C. The essentials:
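Tumour-bearing transgenic mice received test compound in 70% ethanol, applied topically to the abdominal skin daily for 21 days; 70% ethanol on the mid-belly served as control. Skin halves were frozen at –80°C. TRIzol total RNA (1 µg) was reverse-transcribed. Gene-specific probes were used for qPCR, with triplicate CT values analysed by the comparative CT method, normalised to 18S RNA and expressed relative to a calibrator.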

Data set [4] concerns Hh signaling-dependent motor neuron differentiation (E14Tg2a.4 embryonic stem cells). It is filed as cell-based, mouse. The essentials:
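Mouse E14Tg2a.4 ES cells seeded at 5 × 10^5 cells/mL in ES medium without LIF on ultra-low-adhesion plates for 2 days to form embryoid bodies. Motor neurons induced with retinoic acid 100 nmol/L plus purmorphamine 2.5 µmol/L for 5–7 days, with test compound in the induction medium. Read-outs: Hb9 immunofluorescence, and real-time PCR of Hip, FoxA2, Olig2 and Hb9.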

A short description of data set [5]: Solubility in deionized water.

What is called half-life is the time in which the quantity being followed falls by half. Low values mean rapid decline, high ones slow decline. Usually IC50 stands for the concentration at which inhibition is half-maximal. Regarding `CC1=C2C[C@H]3[C@@H](CC=C4C[C@@H](O)CC[C@@]43C)[C@@H]2CC[C@]12O[C@@H]1C[C@H](C)CN[C@H]1[C@H]2C` [Cyc, Cyclopamine], the half-life in data set [1] fell in the range of 1 to 4 h. Besides, the “Maximum reduction in tumor area” value in data set [2] (Cyc treatment group, topical daily for 21 days) is recorded as “less than 5%”. Further, the “Hedgehog target gene expression (HIP and Ptch1), RT-PCR” value in data set [3] is on record as “little effects”. Also, the IC50 in data set [4] (Mus musculus, Neuron, read-out: IC50, inhibitory activity for Hh signaling-dependent motor neuron differentiation) is 300 nM. The “Effect on motor neuron differentiation / expression of differentiation markers” value in data set [4] (compound at 50 nmol/L) is “no significant effects”.
For the molecule “3-Keto-N- (aminoethyl-aminocaproyl-dihydro-cinnamoyl) (KAAD)-Cyc [KAAD-Cyc]”, the “Reduction of tumor area” value in data set [2] (KAAD-Cyc (1 µmol/L topical per methods), data not shown) is recorded as “more than half”. The Solubility in water entry in data set [5] is listed as “not water soluble”.

(Values after PMC4013422 (Chinese Journal of Cancer, 2011).)
